APP 5'UTR act – activates APP 5'UTR luciferase reporter. actives 1% (n = 190,000). activation, % at 2 µM. SH-SY5Y APP 5'UTR luciferase reporter, luminescence; zero percent = DMSO vehicle wells;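 active = activation above a set limit, based on mean plus 3 SD of controls, cut at about 140% in these data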
PPC-1+TRAIL kill – compounds killing PPC-1 cancer cells with TRAIL present (potentiator screen, no TRAIL-free arm). cell killing (% activity), % at 4 µM or 5 µM. PPC-1 cells + TRAIL, ATPLite viability luminescence. actives 0.41% (n = 220,000). AID 1443;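 active = cell killing above 50% in the first pass at 4 µM, then a duplicate retest at 5 µM averaging 50% or more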
NF-kB neuron act – compounds increasing NF-kB expression in human neuronal cells | AID 1239 | actives 1.6% (n = 190,000) | fold change at 12.5 µM | NF-kB reporter expression; stronger effect = higher value; in the data active = fold change above about 3.3
FLuc act counter – affects firefly luciferase, flagging false hits in luciferase stimulation screens; ATPlite luciferase biochemical, luminescence, 10 min; 0 = ATP-free wells, 1 = DMSO control; activation factor at 10 µM; 200,000 tested, under 10 active; AID 1027;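 active = luciferase activation factor, scaled between plate controls, of at least 2 with compound at 10 µM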
Target sequence (P08659 whole entry, looked up): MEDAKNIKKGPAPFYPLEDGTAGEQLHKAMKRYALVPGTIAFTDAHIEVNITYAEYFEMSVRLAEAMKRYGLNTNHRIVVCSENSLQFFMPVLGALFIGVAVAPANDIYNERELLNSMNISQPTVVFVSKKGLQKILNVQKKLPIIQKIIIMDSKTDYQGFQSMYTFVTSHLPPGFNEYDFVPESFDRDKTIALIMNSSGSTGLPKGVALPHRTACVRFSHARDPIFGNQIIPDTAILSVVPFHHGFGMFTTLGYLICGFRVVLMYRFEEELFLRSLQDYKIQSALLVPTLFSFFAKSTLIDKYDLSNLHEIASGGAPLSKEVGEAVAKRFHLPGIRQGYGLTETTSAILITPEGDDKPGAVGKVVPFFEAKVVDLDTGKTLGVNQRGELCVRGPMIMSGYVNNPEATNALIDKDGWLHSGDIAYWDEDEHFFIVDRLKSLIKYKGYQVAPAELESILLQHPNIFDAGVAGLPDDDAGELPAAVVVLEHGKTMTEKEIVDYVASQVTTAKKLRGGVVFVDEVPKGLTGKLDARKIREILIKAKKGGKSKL
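Assay system: Luciferase/luciferin reagent mix; Medium: PBS as buffer for the ATP substrate; Dosing: test compounds dosed from 2 mM stocks in 100% DMSO; Times: 10 min, room temperature; Signal: luminescence from luciferase reaction; Read-out: luciferase activation; Controls: No-ATP low control, compound-free enzyme-plus-ATP high control.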
TRAIL sens C8 – caspase-8 TRAIL sensitization; inhibition (viability loss, TRAIL sensitization), % at 10 µM; AID 624354; NB7+C8 cells + TRAIL, ATPlite viability luminescence; actives 1% (n = 360,000);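 active = compounds causing at least 50% loss of cell viability in the single-dose screen, relative to plate controls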
FLuc inh counter – inhibits firefly luciferase, flagging false hits in luciferase inhibition screens | P08659 | ATPLite firefly luciferase biochemical luminescence, 10 min | inhibition, % at 10 µM | actives 1.5% (n = 200,000) | AID 1006;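 active = inhibition above about 50% when tested at 10 µM, limit read from the data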
A number is an active result; n = inactive; x = no result shown. Shown are actives, neighbours in structure and some others; about 2.2% of the full set was active somewhere.

SMILES | APP 5'UTR act | PPC-1+TRAIL kill | NF-kB neuron act | FLuc act counter | TRAIL sens C8 | FLuc inh counter
COc1ccccc1-c1noc2c1C(=O)N(Cc1cn(-c3ccccc3OC)nn1)CC2 | x | x | x | x | n | x
CC(=O)Cn1cnc2sc(-c3ccccc3)cc2c1=O | n | n | 3.7 | n | n | n
CCCCCCCCN1C(=O)[C@H](CC(=O)NCCCOCCCC)C[C@@]2(C(=O)OCC)CCCC=C12 | x | x | x | x | n | x
O=[N+]([O-])c1ccccc1OCCCn1cnc2ccccc21 | n | n | 4.1 | n | n | n
O=C(NCCSc1ccccc1)c1ccccc1Cl | n | n | 4.7 | n | n | n
CN(C)c1ccc(/C=C/C(=O)c2ccc(O)cc2)cc1 | x | x | x | x | 63.0 | x
CN(C)c1ccc(-c2csc(C(O)c3cccc(Cl)c3)n2)cc1 (centres undefined) | x | x | x | x | n | x
Brc1ccc2nc(-c3c[nH]c4ccccc34)cn2c1 | 213 | n | n | n | n | 58
CSc1cccc(NC(=O)/C=C/c2ccccc2)c1 | n | n | n | n | n | n
CCCCCCCCN1C(=O)[C@H](CC(=O)N2CCN(C(=O)OCC)CC2)C[C@@]2(C(=O)OC)CCCCC=C12 | x | x | x | x | n | x
CC(=O)Nc1ccc(S(=O)(=O)N(C)c2ccccc2)cc1 | n | n | n | n | n | n
Cc1cccc(NC(=O)c2cc3ccccc3c(=O)o2)n1 | x | x | x | x | 60 | x
Cc1ccccc1C(=O)NCCSc1ccccc1 | n | n | 3.6 | n | n | n
Cc1cnc(NC(=O)c2nn(C)cc2[N+](=O)[O-])s1 | n | n | n | n | n | n
CCOc1ccc(C(=O)c2cc([N+](=O)[O-])ccc2N2CCOCC2)cc1 | n | n | 3.6 | n | n | n
Cc1ccc(C(=O)Nc2ncc(Cc3ccc(F)cc3)s2)o1 | n | n | 7.9 | n | n | 62
O=C(CSc1nnc(-c2c[nH]c3ccccc23)o1)N(Cc1ccccc1)c1ccc(F)cc1 | n | n | n | n | n | n
Cn1c(NC(=S)Nc2ccccc2)nc2ccccc21 | 160 | n | n | n | n | n
Cc1ccc(N2NC(C)(c3cccs3)NC2=S)cc1 (centres undefined) | n | n | 3.3 | n | n | n
O=c1/c(=C\c2cccnc2)sc2nc3ccccc3n12 | n | n | n | n | n | 58
CC1(C)Cc2c(sc(NC(=O)Cc3ccccc3)c2C#N)CO1 | x | n | x | x | n | x
C[C@H](O)[C@@H]1C(=O)N2CCc3c([nH]c4ccccc34)[C@@H]2C[C@@H]1N(C)C(=O)c1cc(Cl)cc(Cl)c1 | x | x | x | x | n | x
OC(c1cccc(Cl)c1)c1ncc(-c2cccc(C(F)(F)F)c2)[nH]1 (centres undefined) | x | x | x | x | n | x
Cc1ccc(O)c(-c2cc(-c3ccc(F)cc3)no2)c1 | x | x | x | x | 69 | x
CCc1nc2ccc(C(=O)NCCCn3ccnc3)cn2c1N(C)CCCc1ccccc1 | x | x | x | x | n | x
SMILES | APP 5'UTR act | PPC-1+TRAIL kill | NF-kB neuron act | FLuc act counter | TRAIL sens C8 | FLuc inh counter
Cc1cc(NC(=O)CSc2nc3ccccc3c(=O)n2C(C)c2ccccc2)no1 (centres undefined) | n | n | 3.6 | n | n | n
O=C(/C=C\Nc1ccc(Br)cc1)c1cccnc1 | 209.8 | n | 8.85 | n | 65.9 | 84.5
Nc1nc(N)c2c(ccc3c2ccn3Cc2cccc([N+](=O)[O-])c2)n1 | x | x | x | x | 97 | x
COCCCN1C(=O)C(CC(=O)NCCN2CCOCC2)CC(C(=O)N(C)C)=C1C (centres undefined) | x | x | x | x | n | x
O=C(c1ccc(Cl)cc1)c1ccc(CN2C(=O)c3ccccc3C2=O)o1 | n | n | n | n | n | n
N#CCCN1CCN(C(=S)c2ccc(-c3cccc(Cl)c3)o2)CC1 | n | n | n | n | n | n
CC(C)(C)NC(=O)C(c1ccncc1)n1c(-c2ccc(C(F)(F)F)cc2)nc2ccccc21 (centres undefined) | x | x | x | x | 79.5 | x
O=C1C=C(Nc2ccc(F)cc2)c2ccccc2C1=O | x | x | x | x | 58 | x
CC1(C(=O)Nc2cccc(NS(C)(=O)=O)c2)Cc2c(-c3ccc(C(N)=O)cc3)ccnc2O1 (centres undefined) | x | x | x | x | n | x
O=C(/C=C/c1ccco1)Nc1nc(-c2ccccc2)cs1 | n | n | n | n | n | n
CSc1ccc(/C=C/C(=O)c2ccc(NC(=O)C(C)C)cc2)cc1 | n | n | n | n | n | n
FC(F)(F)c1ccc(-c2nc3ccccc3s2)cc1 | x | x | x | x | n | x
Cc1nc2ccc(-c3nc4ccc(N)cc4[nH]3)cc2[nH]1 | n | n | n | n | n | 78
